Calls of active or inactive are those of the source. The rule behind the calls is not given here.
Columns and labels:
[1] = molecular target: T1, Lysine-specific demethylase 5A (Homo sapiens, UniProt P29375); experiment: Inhibition of KDM5A (unknown origin)
[2] = molecular target: T2, Lysine-specific demethylase 4A (Homo sapiens, UniProt O75164); experiment: Inhibition of KDM4A (unknown origin)
T2 sequence (O75164 whole entry): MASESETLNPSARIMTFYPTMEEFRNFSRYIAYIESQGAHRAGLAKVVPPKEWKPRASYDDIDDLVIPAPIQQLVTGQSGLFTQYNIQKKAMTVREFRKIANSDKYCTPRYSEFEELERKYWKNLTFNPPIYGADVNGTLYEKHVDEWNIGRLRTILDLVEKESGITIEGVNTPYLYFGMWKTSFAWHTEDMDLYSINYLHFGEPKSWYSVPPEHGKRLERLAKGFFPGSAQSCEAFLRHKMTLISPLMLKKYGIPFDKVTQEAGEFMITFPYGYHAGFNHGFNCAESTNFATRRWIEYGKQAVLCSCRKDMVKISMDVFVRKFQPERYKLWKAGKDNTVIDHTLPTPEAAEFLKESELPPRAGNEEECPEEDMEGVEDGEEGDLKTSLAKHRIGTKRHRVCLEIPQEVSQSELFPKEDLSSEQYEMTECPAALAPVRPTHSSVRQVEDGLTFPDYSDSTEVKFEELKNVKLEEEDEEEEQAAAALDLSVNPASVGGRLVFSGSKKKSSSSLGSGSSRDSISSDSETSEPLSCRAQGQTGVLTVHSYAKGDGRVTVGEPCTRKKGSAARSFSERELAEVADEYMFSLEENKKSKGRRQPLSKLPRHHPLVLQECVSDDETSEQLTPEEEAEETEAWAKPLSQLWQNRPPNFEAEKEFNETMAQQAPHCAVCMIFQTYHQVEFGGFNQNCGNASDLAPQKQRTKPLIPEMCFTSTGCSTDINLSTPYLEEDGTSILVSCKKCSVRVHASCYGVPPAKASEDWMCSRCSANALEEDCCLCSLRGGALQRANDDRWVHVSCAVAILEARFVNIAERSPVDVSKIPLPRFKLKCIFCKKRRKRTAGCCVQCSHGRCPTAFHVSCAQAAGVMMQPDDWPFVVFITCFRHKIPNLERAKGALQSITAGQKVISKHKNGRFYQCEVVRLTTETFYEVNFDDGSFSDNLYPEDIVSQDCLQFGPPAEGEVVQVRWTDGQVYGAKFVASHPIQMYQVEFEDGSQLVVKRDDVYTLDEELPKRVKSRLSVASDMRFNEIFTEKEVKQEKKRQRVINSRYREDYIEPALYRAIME

[3] = molecular target: Lysine-specific demethylase 5C (Homo sapiens, UniProt P41229); experiment: Inhibition of KDM5C (unknown origin) at 1 uM relative to control
[4] = molecular target: T3, Lysine-specific demethylase 5B (Homo sapiens, UniProt Q9UGL1); experiment: Inhibition of recombinant human N-terminal FLAG-tagged KDM5B expressed in Sf9 insect cells at 10 uM using biotin-H3K4me as substrate by ALPHA relative to control
T3 sequence (Q9UGL1 whole entry): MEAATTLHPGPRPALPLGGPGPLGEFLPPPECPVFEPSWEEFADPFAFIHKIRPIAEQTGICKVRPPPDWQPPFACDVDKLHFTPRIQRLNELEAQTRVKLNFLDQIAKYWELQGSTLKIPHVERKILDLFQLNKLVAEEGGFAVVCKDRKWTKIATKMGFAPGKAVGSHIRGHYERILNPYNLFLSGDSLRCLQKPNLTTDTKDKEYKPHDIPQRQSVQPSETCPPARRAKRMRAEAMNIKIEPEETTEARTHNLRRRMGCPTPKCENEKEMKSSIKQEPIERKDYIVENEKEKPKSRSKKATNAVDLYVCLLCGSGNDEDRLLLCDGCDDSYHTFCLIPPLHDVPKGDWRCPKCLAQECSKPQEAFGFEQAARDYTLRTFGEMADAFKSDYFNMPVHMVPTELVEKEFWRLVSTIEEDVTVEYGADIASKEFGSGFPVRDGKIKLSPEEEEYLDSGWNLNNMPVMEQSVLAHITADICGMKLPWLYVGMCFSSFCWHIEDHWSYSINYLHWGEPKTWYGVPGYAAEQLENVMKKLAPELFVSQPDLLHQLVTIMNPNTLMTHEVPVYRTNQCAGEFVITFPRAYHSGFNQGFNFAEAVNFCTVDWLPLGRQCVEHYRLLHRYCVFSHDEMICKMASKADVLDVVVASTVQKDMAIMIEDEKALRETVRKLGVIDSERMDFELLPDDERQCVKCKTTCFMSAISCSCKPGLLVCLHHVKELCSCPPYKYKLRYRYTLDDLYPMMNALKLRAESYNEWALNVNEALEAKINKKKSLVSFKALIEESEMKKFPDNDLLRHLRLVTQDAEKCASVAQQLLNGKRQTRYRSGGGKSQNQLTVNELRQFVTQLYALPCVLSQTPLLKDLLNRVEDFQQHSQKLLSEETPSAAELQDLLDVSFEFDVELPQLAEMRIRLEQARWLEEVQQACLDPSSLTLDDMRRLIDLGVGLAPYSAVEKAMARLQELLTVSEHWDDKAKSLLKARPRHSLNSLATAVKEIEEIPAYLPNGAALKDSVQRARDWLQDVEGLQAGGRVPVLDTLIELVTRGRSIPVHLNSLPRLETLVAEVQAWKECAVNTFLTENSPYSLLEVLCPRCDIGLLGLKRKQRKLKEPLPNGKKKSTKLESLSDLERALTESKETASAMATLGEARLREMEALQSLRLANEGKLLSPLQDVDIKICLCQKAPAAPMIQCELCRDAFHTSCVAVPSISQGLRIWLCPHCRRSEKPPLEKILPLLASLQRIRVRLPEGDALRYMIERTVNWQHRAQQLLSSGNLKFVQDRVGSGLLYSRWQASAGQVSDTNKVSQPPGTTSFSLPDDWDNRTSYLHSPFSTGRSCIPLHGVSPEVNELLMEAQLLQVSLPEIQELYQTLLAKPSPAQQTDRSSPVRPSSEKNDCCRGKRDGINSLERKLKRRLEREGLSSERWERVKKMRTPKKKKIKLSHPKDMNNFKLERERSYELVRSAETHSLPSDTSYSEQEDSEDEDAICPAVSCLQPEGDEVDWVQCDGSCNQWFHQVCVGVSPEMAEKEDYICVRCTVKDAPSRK
Procedure, shortened: (§1)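 ALPHA demethylase assay. Recombinant KDM5B (4 nM) was preincubated with compound, then biotin-H3K4me3 peptide (64 nM) was added. Buffer: 10 μM α-KG, 100 μM ascorbate, 50 μM (NH4)2Fe(SO4)2, 50 mM HEPES pH 7.5, 0.01% Tween 20, 0.1% BSA. Read-out used streptavidin donor and H3K4me1-2 antibody acceptor beads. Data were normalized to blank control and IC50 fitted.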

[5] = molecular target: T4, Lysine-specific demethylase 6B (Homo sapiens, UniProt O15054); experiment: Inhibition of KDM6B (unknown origin) at 0.25 uM relative to control
T4 sequence (O15054 whole entry): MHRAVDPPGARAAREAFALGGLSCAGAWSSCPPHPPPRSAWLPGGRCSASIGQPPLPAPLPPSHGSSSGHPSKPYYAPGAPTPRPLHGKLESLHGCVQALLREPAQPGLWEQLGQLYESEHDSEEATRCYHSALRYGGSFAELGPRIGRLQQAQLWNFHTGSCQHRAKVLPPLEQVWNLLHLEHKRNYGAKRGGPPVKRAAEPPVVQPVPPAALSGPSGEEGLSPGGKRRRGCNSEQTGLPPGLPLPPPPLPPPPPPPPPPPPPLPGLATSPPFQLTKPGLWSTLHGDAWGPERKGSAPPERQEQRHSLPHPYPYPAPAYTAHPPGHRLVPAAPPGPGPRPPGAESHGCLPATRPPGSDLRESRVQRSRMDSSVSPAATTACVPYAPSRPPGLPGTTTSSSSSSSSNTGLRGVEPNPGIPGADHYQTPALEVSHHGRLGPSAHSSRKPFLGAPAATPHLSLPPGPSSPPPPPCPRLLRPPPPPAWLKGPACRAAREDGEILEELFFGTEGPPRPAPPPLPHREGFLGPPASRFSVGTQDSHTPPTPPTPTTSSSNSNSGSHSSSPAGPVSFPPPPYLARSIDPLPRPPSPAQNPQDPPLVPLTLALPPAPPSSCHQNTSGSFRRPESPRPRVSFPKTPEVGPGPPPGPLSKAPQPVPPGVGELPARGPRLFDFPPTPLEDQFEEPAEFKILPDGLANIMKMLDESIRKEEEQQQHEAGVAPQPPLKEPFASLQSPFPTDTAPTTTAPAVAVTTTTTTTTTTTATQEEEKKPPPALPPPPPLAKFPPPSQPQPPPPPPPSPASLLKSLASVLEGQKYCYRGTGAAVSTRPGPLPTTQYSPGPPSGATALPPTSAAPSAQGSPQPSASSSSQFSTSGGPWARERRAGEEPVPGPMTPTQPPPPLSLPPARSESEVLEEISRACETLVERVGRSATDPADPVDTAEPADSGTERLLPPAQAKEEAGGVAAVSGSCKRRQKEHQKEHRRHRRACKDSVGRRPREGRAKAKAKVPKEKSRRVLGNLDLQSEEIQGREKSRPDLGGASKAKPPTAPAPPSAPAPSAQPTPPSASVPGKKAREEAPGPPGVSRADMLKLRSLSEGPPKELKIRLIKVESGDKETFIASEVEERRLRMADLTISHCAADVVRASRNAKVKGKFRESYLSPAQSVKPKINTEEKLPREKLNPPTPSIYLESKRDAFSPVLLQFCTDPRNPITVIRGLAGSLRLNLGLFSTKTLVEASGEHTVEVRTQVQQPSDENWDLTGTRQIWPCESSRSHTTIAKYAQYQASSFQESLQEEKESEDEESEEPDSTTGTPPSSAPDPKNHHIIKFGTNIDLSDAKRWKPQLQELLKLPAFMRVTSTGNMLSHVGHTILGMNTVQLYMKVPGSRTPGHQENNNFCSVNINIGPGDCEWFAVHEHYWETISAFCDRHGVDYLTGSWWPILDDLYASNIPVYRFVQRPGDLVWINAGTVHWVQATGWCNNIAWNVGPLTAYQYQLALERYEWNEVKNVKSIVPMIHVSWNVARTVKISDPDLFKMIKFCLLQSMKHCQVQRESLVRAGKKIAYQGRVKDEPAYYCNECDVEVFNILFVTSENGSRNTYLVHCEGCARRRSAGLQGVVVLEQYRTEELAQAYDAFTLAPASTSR

[6] = molecular target: T3, Lysine-specific demethylase 5B; experiment: Inhibition of KDM5B in human MKN-45 cells assessed as increase in H3K4me2 accumulation at 0.5 to 20 uM measured after 5 days by Western blot analysis; format: cell-based; conditions: dose 0.5-20 µM, time 5.0 day
Procedure, shortened: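 MKN45 cells were treated for 5 days and lysed in RIPA buffer. About 30 µg protein was run on 10% SDS-PAGE and transferred to 0.2 µm nitrocellulose, then blocked with 5% milk in PBS for 2 h. Blots were probed for histone methylation marks with histone 3 as loading control and detected by ECL.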

[7] = molecular target: T4, Lysine-specific demethylase 6B; experiment: Inhibition of KDM6B (unknown origin) at 0.01 uM relative to control
[8] = molecular target: T5, Lysine-specific demethylase 4C (Homo sapiens, UniProt Q9H3R0); experiment: Inhibition of KDM4C (unknown origin)
T5 sequence (Q9H3R0 whole entry): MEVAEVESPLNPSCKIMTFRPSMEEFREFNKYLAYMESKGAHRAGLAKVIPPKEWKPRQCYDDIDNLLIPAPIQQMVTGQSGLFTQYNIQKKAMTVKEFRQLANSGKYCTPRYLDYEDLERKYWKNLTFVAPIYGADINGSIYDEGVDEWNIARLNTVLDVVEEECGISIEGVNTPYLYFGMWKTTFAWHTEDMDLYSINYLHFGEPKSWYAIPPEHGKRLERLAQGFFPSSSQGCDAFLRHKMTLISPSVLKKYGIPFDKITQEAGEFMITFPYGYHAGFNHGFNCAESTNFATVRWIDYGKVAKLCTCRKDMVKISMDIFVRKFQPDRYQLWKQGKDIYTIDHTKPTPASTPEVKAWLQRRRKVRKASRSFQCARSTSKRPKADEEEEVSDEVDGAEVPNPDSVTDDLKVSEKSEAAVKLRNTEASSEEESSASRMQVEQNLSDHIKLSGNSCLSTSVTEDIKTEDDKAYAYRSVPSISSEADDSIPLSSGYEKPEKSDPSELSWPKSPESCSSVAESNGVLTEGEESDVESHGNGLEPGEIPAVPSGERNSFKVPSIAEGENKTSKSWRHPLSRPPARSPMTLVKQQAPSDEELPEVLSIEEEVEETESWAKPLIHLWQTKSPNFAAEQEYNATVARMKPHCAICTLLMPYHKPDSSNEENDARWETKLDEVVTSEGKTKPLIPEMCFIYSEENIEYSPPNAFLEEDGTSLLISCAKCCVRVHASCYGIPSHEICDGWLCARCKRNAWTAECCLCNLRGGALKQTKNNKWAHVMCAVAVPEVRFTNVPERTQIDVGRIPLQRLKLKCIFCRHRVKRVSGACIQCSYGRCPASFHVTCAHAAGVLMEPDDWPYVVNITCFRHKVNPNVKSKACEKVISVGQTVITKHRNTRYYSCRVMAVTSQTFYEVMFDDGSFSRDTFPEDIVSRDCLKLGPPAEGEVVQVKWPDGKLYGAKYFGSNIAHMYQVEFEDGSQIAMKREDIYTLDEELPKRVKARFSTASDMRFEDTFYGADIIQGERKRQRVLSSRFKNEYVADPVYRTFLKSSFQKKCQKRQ

[9] = molecular target: T3, Lysine-specific demethylase 5B; experiment: Inhibition of recombinant human N-terminal FLAG-tagged KDM5B expressed in Sf9 insect cells using biotin-H3K4me as substrate by ALPHA; procedure, shortened: as §1
[10] = molecular target: T1, Lysine-specific demethylase 5A; experiment: Inhibition of KDM5A (unknown origin) at 1 uM relative to control

T1 sequence (P29375 whole entry): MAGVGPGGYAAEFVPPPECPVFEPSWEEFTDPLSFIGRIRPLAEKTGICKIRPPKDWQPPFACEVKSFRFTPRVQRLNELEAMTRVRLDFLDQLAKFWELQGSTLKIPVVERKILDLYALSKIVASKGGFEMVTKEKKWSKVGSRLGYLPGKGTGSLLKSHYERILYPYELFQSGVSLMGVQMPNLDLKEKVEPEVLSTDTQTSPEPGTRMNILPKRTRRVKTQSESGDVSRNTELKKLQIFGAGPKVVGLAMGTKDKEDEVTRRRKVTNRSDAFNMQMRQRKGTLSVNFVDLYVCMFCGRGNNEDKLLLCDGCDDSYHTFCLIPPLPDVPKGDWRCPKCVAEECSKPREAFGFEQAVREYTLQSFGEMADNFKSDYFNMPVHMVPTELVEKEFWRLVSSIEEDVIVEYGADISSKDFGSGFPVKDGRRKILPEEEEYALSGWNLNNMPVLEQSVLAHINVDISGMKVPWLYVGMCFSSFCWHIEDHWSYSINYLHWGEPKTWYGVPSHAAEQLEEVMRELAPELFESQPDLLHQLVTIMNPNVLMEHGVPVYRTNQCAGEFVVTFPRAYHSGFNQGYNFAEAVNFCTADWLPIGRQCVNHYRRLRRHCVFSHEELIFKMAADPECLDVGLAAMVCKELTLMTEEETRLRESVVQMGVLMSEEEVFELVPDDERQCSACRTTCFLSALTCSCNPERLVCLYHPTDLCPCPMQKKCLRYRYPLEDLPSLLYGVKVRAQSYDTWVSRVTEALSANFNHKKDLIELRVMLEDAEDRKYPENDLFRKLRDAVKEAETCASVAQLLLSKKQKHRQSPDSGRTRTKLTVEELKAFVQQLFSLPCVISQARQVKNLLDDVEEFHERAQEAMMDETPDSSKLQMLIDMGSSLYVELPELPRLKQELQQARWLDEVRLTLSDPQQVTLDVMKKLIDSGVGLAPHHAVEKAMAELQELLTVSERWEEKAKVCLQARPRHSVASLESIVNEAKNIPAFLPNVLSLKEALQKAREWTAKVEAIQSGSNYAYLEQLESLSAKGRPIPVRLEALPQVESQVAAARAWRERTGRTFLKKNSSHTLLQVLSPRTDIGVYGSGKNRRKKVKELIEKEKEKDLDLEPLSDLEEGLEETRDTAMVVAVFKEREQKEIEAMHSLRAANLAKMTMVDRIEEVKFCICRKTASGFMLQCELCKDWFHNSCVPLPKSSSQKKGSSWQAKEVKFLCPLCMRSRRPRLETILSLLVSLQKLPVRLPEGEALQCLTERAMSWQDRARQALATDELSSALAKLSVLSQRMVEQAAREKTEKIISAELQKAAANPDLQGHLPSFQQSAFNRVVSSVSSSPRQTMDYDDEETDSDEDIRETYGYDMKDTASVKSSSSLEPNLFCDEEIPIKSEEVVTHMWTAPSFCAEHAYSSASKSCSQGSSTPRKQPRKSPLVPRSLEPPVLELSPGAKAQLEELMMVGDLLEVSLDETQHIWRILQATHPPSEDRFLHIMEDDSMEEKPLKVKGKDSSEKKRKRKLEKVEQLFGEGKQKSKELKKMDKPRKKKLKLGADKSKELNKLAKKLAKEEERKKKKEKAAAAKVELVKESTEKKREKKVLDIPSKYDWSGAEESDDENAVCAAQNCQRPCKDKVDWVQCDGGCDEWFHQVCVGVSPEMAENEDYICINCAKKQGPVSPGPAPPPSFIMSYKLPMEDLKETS

IC50 [1]: 24.9 nM | IC50 [2]: 954 nM | inhibition [3]: 80.2% | inhibition [4]: 95.8% | inhibition [5]: 12.4% | inhibition [6]: Active | inhibition [7]: 3.57% | IC50 [8]: 1110 nM | IC50 [9]: 24.4 nM | inhibition [10]: 79.3%
SMILES: COc1ccc(-n2cc(C(=O)NCC(C)(C)N3CCOCC3)c(-c3ccccc3)n2)cc1

Source: ChEMBL document CHEMBL4680221, “Discovery of pyrazole derivatives as cellular active inhibitors of histone lysine specific demethylase 5B (KDM5B/JARID1B)” (Eur J Med Chem, 2020)
